From ChEMBL document CHEMBL1177891, “Synthesis and bioassay of pyrrolyl oxazolines and thiazolines” (2010) come the findings set out here.

The structures appear in SMILES notation. In brackets after ≈: the same amount, converted by molar mass.

Type in all cases: functional
Experiment [1] relates to Staphylococcus aureus. As to the kind of experiment: Antibacterial activity against Staphylococcus aureus at 100 ug/disk after 24 hrs by disk diffusion method. The note with it: read-out: IZ. Put shortly:
(§1)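 Agar disc diffusion on nutrient agar with NCIM bacteria. 6 mm sterile paper discs moistened with compound in DMSO (100 or 200 μg/disc) placed on pre-inoculated plates. Incubated at 37 °C; growth-inhibition zone diameter measured after 24 h. Chloramphenicol control.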

The subject of experiment [2] is Staphylococcus aureus. The experiment can be described thus: Antibacterial activity against Staphylococcus aureus at 200 ug/disk after 24 hrs by disk diffusion method. The note with it: read-out: IZ. The method in brief:
as §1

The test system of experiment [3] is Bacillus subtilis. The experiment can be described thus: Antibacterial activity against Bacillus subtilis at 100 ug/disk after 24 hrs by disk diffusion method. The note with it: read-out: IZ. Put shortly: as §1
(In general: Agar diffusion results depend on both activity and mobility in agar.)

Experiment [4] concerns Bacillus subtilis. The experiment can be described thus: Antibacterial activity against Bacillus subtilis at 200 ug/disk after 24 hrs by disk diffusion method. The note with it: read-out: IZ. Put shortly: as §1
Experiment [5] relates to Klebsiella pneumoniae. The experiment can be described thus: Antibacterial activity against Klebsiella pneumoniae at 100 ug/disk after 24 hrs by disk diffusion method. The note with it: read-out: IZ. Put shortly: as §1
Experiment [6] has as its system Klebsiella pneumoniae. As to the kind of experiment: Antibacterial activity against Klebsiella pneumoniae at 200 ug/disk after 24 hrs by disk diffusion method. The note with it: read-out: IZ. The method in brief:
as §1

Experiment [7] deals with Proteus vulgaris. The experiment can be described thus: Antibacterial activity against Proteus vulgaris at 100 ug/disk after 24 hrs by disk diffusion method. The note with it: read-out: IZ. The method in brief:
as §1

Experiment [8] deals with Proteus vulgaris. The experiment can be described thus: Antibacterial activity against Proteus vulgaris at 200 ug/disk after 24 hrs by disk diffusion method. The note with it: read-out: IZ. The method in brief:
as §1

Experiment [9] relates to Fusarium solani. As to the kind of experiment: Antifungal activity against Fusarium solani at 100 ug/disk after 48 hrs by disk diffusion method. The note with it: read-out: IZ. Put shortly:
(§2)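 Fungi from NCIM on nutrient agar plates, pre-inoculated. 6 mm paper discs carrying 100 or 200 μg compound in DMSO applied. Plates incubated at 37 °C and inhibition zone diameter measured at 48 h. Ketoconazole control.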

Experiment [10] deals with Fusarium solani. The experiment can be described thus: Antifungal activity against Fusarium solani at 200 ug/disk after 48 hrs by disk diffusion method. The note with it: read-out: IZ. Put shortly: as §2
Experiment [11] relates to Curvularia lunata. As to the kind of experiment: Antifungal activity against Curvularia lunata at 100 ug/disk after 48 hrs by disk diffusion method. The note with it: read-out: IZ. The method in brief:
as §2

Experiment [12] deals with Curvularia lunata. The experiment can be described thus: Antifungal activity against […] lunata at 200 ug/disk after 48 hrs by disk diffusion method. The note with it: read-out: IZ. The method in brief:
as §2

For experiment [13], the system named is Aspergillus niger. The experiment can be described thus: Antifungal activity against Aspergillus niger at 100 ug/disk after 48 hrs by disk diffusion method. The note with it: read-out: IZ. The method in brief: as §2
Experiment [14] deals with Aspergillus niger. As to the kind of experiment: Antifungal activity against Aspergillus niger at 200 ug/disk after 48 hrs by disk diffusion method. The note with it: read-out: IZ. Put shortly: as §2
For experiment [15], the system named is Staphylococcus aureus. The experiment can be described thus: Antibacterial activity against Staphylococcus aureus after 24 hrs by microdilution susceptibility assay. The method in brief:
(§3)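 Bacterial strains from NCIM. Broth microdilution: stocks at 800 μg/ml in DMSO, two-fold dilutions 400, 200, 100 ... 6.25 μg/ml, wells inoculated with bacterial suspension, 36 °C for 24 h. MIC = lowest concentration with no turbidity (no visible growth). Chloramphenicol as reference.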

Experiment [16] has as its system Bacillus subtilis. The experiment can be described thus: Antibacterial activity against Bacillus subtilis after 24 hrs by microdilution susceptibility assay. The method in brief:
as §3
A general note: Dilution methods test growth across graded concentrations, often in twofold steps.

In experiment [17] the test system is Klebsiella pneumoniae. As to the kind of experiment: Antibacterial activity against Klebsiella pneumoniae after 24 hrs by microdilution susceptibility assay. The method in brief: as §3
The subject of experiment [18] is Proteus vulgaris. As to the kind of experiment: Antibacterial activity against Proteus vulgaris after 24 hrs by microdilution susceptibility assay. The method in brief: as §3
The subject of experiment [19] is Fusarium solani. As to the kind of experiment: Antifungal activity against Fusarium solani after 48 hrs by microdilution susceptibility assay. Put shortly:
(§4)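 Fungal strains from NCIM. Microdilution: stocks at 800 μg/ml in DMSO, two-fold dilutions 400 down to 6.25 μg/ml, wells inoculated with fungal suspension, incubated 36 °C for 48 h. MIC read as lowest concentration without turbidity. Ketoconazole reference.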

Experiment [20] deals with Curvularia lunata. As to the kind of experiment: Antifungal activity against Curvularia lunata after 48 hrs by microdilution susceptibility assay. The method in brief: as §4
The subject of experiment [21] is Aspergillus niger. The experiment can be described thus: Antifungal activity against Aspergillus niger after 48 hrs by microdilution susceptibility assay. The method in brief:
as §4

The nature of experiment [22]: Antioxidant activity assessed as inhibition of nitric oxide production at 100 uM. Put shortly: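 Sodium nitroprusside ([…]) in phosphate buffer pH 7.4 incubated with 100 μM compound (dioxane/methanol) at 25 °C for 120 min; solvent-only control. Aliquots mixed 1:1 with Griess reagent (1% sulfanilamide, 0.1% N-naphthylethylenediamine, 2% phosphoric acid). Absorbance at 546 nm, triplicate.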

In experiment [23] the test system is Radical scavenging activity. As to the kind of experiment: Antioxidant activity assessed as DPPH radical scavenging activity at 100 uM. Put shortly: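 Compound (100 μM) added to 100 μM DPPH in dioxane/ethanol. Kept at ambient temperature 20 min, then absorbance read at 517 nm. Percent DPPH scavenging taken from difference between test and control.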
Experiment [24] can be described thus: Antioxidant activity assessed as increase in reducing power at 100 uM. Put shortly: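 Oyaizu method. Compound at 100 μM in methanol mixed with 0.2 M phosphate buffer pH 6.6 and 1% potassium ferricyanide, 50 °C for 20 min. 10% TCA added, then centrifuged 3000 rpm for 10 min. Upper layer mixed with water and 0.1% FeCl3; absorbance read at 700 nm.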

As a reminder, the MIC is the least concentration at which growth counts as inhibited. Read a high MIC as a less susceptible organism. In general, inhibition refers to the share of the control response that was lost under treatment. For `O=S(=O)(CC1=NCCS1)c1c[nH]cc1S(=O)(=O)c1ccc(Cl)cc1`, the zone of inhibition at 100 µg/disc in the experiment with Staphylococcus aureus [1] came to 32 mm; in the experiment with Bacillus subtilis [3] it was 33 mm; with Klebsiella pneumoniae [5] it was 27 mm; with Proteus vulgaris [7] it was 29 mm; with Fusarium solani [9] it was 35 mm; with Curvularia lunata [11], 36 mm. Moreover, the zone of inhibition at 100 µg/disc in the experiment with Aspergillus niger [13] worked out at 34 mm. Further, the zone of inhibition at 200 µg/disc in the experiment with Staphylococcus aureus [2] worked out at 34 mm; in the experiment with Bacillus subtilis [4], 35 mm; in the experiment on Klebsiella pneumoniae [6] it was 29 mm; with Proteus vulgaris [8], 30 mm; in the experiment on Fusarium solani [10], 38 mm; with Curvularia lunata [12] it was 41 mm. Also, the zone of inhibition at 200 µg/disc in the experiment with Aspergillus niger [14] was 38 mm. Moreover, the MIC against Staphylococcus aureus [15] was determined as 25 µg/mL (≈ 61.7 µM); with Bacillus subtilis [16], 12.5 µg/mL (≈ 30.9 µM); in the experiment with Klebsiella pneumoniae [17], 50 µg/mL (≈ 123 µM); against Proteus vulgaris [18] it was 50 µg/mL (≈ 123 µM); with Fusarium solani [19], 50 µg/mL (≈ 123 µM); against Curvularia lunata [20], 12.5 µg/mL (≈ 30.9 µM). This compound also returned an MIC with Aspergillus niger [21] of 25 µg/mL (≈ 61.7 µM). The inhibition in experiment [22] was determined as 41.4%; in experiment [23] it was 40.5%; in experiment [24], 40.4%.
In the case of `O=S(=O)(CC1=NCCS1)c1c[nH]cc1S(=O)(=O)c1ccccc1`, the zone of inhibition at 100 µg/disc with Staphylococcus aureus [1] was 29 mm; with Bacillus subtilis [3], 30 mm; with Klebsiella pneumoniae [5], 23 mm; in the experiment with Proteus vulgaris [7] it was 24 mm; with Fusarium solani [9], 34 mm; with Curvularia lunata [11] it was 32 mm. For the same compound, the zone of inhibition at 100 µg/disc with Aspergillus niger [13] turned out to be 30 mm. The zone of inhibition at 200 µg/disc in the experiment with Staphylococcus aureus [2] was determined as 30 mm; in the experiment with Bacillus subtilis [4] it was 32 mm; with Klebsiella pneumoniae [6] it was 25 mm; in the experiment on Proteus vulgaris [8], 28 mm; in the experiment with Fusarium solani [10], 37 mm; with Curvularia lunata [12] it was 35 mm. Moreover, the zone of inhibition at 200 µg/disc in the experiment with Aspergillus niger [14] worked out at 33 mm. Moreover, the MIC against Staphylococcus aureus [15] was found to be 100 µg/mL (≈ 270 µM); with Bacillus subtilis [16] it was 50 µg/mL (≈ 135 µM); with Klebsiella pneumoniae [17], 100 µg/mL (≈ 270 µM); in the experiment on Proteus vulgaris [18], 100 µg/mL (≈ 270 µM); with Fusarium solani [19], 100 µg/mL (≈ 270 µM); against Curvularia lunata [20], 100 µg/mL (≈ 270 µM). This compound yielded an MIC in the experiment with Aspergillus niger [21] of 100 µg/mL (≈ 270 µM). For the same compound, the inhibition came out at 34.6% in experiment [22], 33.8% in experiment [23] and 32.4% in experiment [24].
Consider `Cc1ccc(S(=O)(=O)c2c[nH]cc2S(=O)(=O)CC2=NCCS2)cc1`, for which the zone of inhibition at 100 µg/disc was 23 mm with Staphylococcus aureus [1]; 22 mm with Bacillus subtilis [3]; 20 mm with Klebsiella pneumoniae [5]; 17 mm in the experiment with Proteus vulgaris [7]; 29 mm in the experiment with Fusarium solani [9]; 28 mm in the experiment with Curvularia lunata [11]. The zone of inhibition at 100 µg/disc with Aspergillus niger [13] came to 31 mm. The zone of inhibition at 200 µg/disc with Staphylococcus aureus [2] is 26 mm; with Bacillus subtilis [4], 24 mm; with Klebsiella pneumoniae [6] it was 21 mm; with Proteus vulgaris [8] it was 19 mm; in the experiment with Fusarium solani [10], 31 mm; in the experiment on Curvularia lunata [12] it was 32 mm. Moreover, in the experiment on Aspergillus niger [14], the zone of inhibition at 200 µg/disc came out at 35 mm. The inhibition in experiment [22] turned out to be 23.7%; in [23], 23.2%; in experiment [24], 22.9%.
In the case of `O=C(N[C@H](CO)[C@H](O)c1ccc([N+](=O)[O-])cc1)C(Cl)Cl` [CHLORAMPHENICOL], the zone of inhibition at 100 µg/disc in the experiment with Staphylococcus aureus [1] was 35 mm; with Bacillus subtilis [3] it was 38 mm; with Klebsiella pneumoniae [5], 37 mm; in the experiment on Proteus vulgaris [7], 42 mm. Also, the zone of inhibition at 200 µg/disc is 41 mm in the experiment on Staphylococcus aureus [2], 44 mm in the experiment on Bacillus subtilis [4], 42 mm in the experiment with Klebsiella pneumoniae [6] and 45 mm in the experiment with Proteus vulgaris [8]. The MIC turned out to be 6.25 µg/mL (≈ 19.3 µM) in the experiment with Staphylococcus aureus [15], 6.25 µg/mL (≈ 19.3 µM) against Bacillus subtilis [16], 6.25 µg/mL (≈ 19.3 µM) in the experiment on Klebsiella pneumoniae [17] and 12.5 µg/mL (≈ 38.7 µM) against Proteus vulgaris [18].
As to `CC(=O)N1CCN(c2ccc(OCC3COC(Cn4ccnc4)(c4ccc(Cl)cc4Cl)O3)cc2)CC1` (stereo unspecified) [KETOCONAZOLE], the figures for the zone of inhibition at 100 µg/disc with Fusarium solani [9], in the experiment with Curvularia lunata [11] and in the experiment with Aspergillus niger [13] were 38 mm, 41 mm and 36 mm, respectively. For the same compound, the values for the zone of inhibition at 200 µg/disc in the experiment with Fusarium solani [10], in the experiment on Curvularia lunata [12] and in the experiment on Aspergillus niger [14] were 42 mm, 44 mm and 39 mm, respectively. Moreover, the MIC against Fusarium solani [19] was determined as 12.5 µg/mL (≈ 23.5 µM); in the experiment with Curvularia lunata [20], 6.25 µg/mL (≈ 11.8 µM); in the experiment with Aspergillus niger [21], 6.25 µg/mL (≈ 11.8 µM).
